Only a selection was taken, and hits are over-represented in it overall.
HCT116 bCat-KO = beta-catenin-lacking colon tumor cell growth suppression | viability, % at 10 µM | AID 818 | 140,000 compounds, 1.5% hits | HCT116 beta-catenin knockout viability, CellTiter-Glo, 60 h; active compounds read low;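 active = viability at or under a set limit, the compound median less 4 SD, cut at about 6% in these data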
PTEN del growth = growth suppressors of cells with PTEN tumor suppressor deletion. HCT116 PTEN-null viability, CellTiter-Glo, 60 h; active compounds read low. viability, % at 10 µM. 140,000 compounds, 1.2% hits;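 active = viability at or below a set limit, 4 SD under the median of all tested compounds, cut at about 3.7% in these data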;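 also: PTEN knockout HCT116 line with beta catenin targeted HCT116 as companion control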
Lung fibro prol = blocks proliferation of human lung fibroblasts | LL 47 human lung fibroblast viability, ATP luminescence; active compounds read low | viability, % at 10 µM | 85,000 compounds, 1.1% hits | AID 719;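 active = viability at or below 50% in the single dose screen; inactive = viability above 50%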;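 also: compound exposure lasted 72 h before the ATP readout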
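Material: Human LL 47 lung fibroblast cells | Input: 1,150 cells/well | Buffer or medium: IMEM plus 15% FBS | Compound dosing: 0.1% DMSO in all compound wells | Times: Overnight cell rest, 72 h compound treatment at 37 °C | Signal: CellTiter-Glo luminescence measuring cellular ATP | Measure: % viability versus median cells-only luminescence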
H69AR growth 86K = growth inhibitors of human H69AR lung tumor cells. H69AR lung tumor viability, ATP luminescence, 72 h; active compounds read low. viability, % at 10 µM. 85,000 compounds, 6% hits. AID 598;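 active = viability at or below 40%; inactive = viability above 40%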;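 also: multidrug resistant small cell line overexpressing MRP-1 efflux transporter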
HUVEC inhibit = inhibitors of human endothelial cell proliferation | HUVEC proliferation, CellTiter-Glo luminescence, 72 h; active compounds read low | viability, % at 10 µM (by protocol) | 86,000 compounds, 1.1% hits;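 active = viability at or below 30%; inactive = viability above 30%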
Hits are given with their value; 0 = inactive; - = no result given.

SMILES	HCT116 bCat-KO	PTEN del growth	Lung fibro prol	H69AR growth 86K	HUVEC inhibit
CCN(CC(=O)Nc1ccc([N+](=O)[O-])cc1OC)c1ccccc1	0	0	-	-	-
CCOC(=O)c1nnn(-c2nonc2N)c1CN1CCc2ccccc2C1	0	0	0	0	0
CCOC(=O)N1CCN(C(=O)CN(Cc2ccc(Cl)cc2)S(=O)(=O)c2ccc(C)cc2)CC1	0	0	0	0	0
Cc1ccc2cc(C#N)c(SCc3nnc(-c4ccccc4[N+](=O)[O-])o3)nc2c1	1.4	1.2	-	-	-
COc1ccc(-c2cn(-c3ccccc3)c3[n+]2CCS3)cc1	0	0	-	-	-
C=C1N(c2ccccc2)C(=O)OC1(C)C	0	0	-	-	-
COc1ccc(C(=O)/C=C/c2cccs2)c(OC(=O)c2cccc([N+](=O)[O-])c2)c1	0	0	-	-	-
O=C(NC(=S)Nc1ccc2c(c1)OCCO2)c1cccc2ccccc12	0	0	-	-	-
COc1ccc(C2CC(=O)c3cnc(NC(=O)c4ccccc4)nc3C2)c(OC)c1 (stereo unspecified)	0	0	0	27.0	0
CCCCN=C(C)c1c(O)c2ccccc2oc1=O	0	0	-	0	0
COc1ccc(/C(O)=C/c2nc3ccc(C(=O)NCCc4cccc(C)c4)cc3[nH]c2=O)cc1OC	2.0	1.5	-	-	-
CNC(=O)NC(=O)C(C)OC(=O)c1cc2c(s1)CCCCC2 (stereo unspecified)	0	0	-	-	-
O=C(COc1ccc(Cl)cc1Br)NC(=O)NCc1ccccc1	0	0	-	-	-
Clc1ccc(-n2nnnc2Sc2ncnc3sccc23)cc1	-	-	48.5	2.0	4.6
CC(=O)c1nnn(-c2nc(N)nc(N(c3ccccc3)c3ccccc3)n2)c1C	0	0	0	0	0
Brc1ccc(CSc2nnc(-c3ccccn3)n2Cc2ccco2)cc1	0	0	49	21	0
CCOC(=O)NC1(NC2CCCCC2)Oc2ccccc2O1	0	0	-	21	0
O=C(/C=C/c1ccncc1)c1ccc(NC(=O)c2ccccc2F)cc1	1.2	2.0	-	-	-
COc1ccc(-n2cnnc2SCC(=O)NC2CCCc3ccccc32)cc1 (stereo unspecified)	0	0	-	-	-
COc1cc(OC)nc(-n2ncc(Br)c(Br)c2=O)n1	1.6	1.4	-	-	-
CSc1nccc(Oc2ccc(C#N)cc2)n1	0	0	-	-	-
O=S(=O)(CCN(CCS(=O)(=O)C(F)(F)F)CC1CCCO1)C(F)(F)F (stereo unspecified)	1.6	1.5	44	0	0
COc1ccccc1-n1cnc(N)c1C(=O)c1ccccc1	0	0	0	24	0
CC1=Nc2ccccc2/C1=C\c1nc(-c2ccc(C(F)(F)F)cc2)oc1O	0	0	0	0	0
Cc1cccc(-n2ncc3c(NCc4ccccn4)ncnc32)c1	0	0	0	0	0
SMILES	HCT116 bCat-KO	PTEN del growth	Lung fibro prol	H69AR growth 86K	HUVEC inhibit
CCOC(=O)c1c(NC(=O)COC(=O)c2cc(OC)c(OC)cc2[N+](=O)[O-])sc(C)c1C	0	0	-	-	-
CCOc1ccc(N=C(NN)c2ccc3ccccc3n2)cc1	0	0	-	-	-
CCOC(=O)NC1(NCC(C)C)Oc2ccccc2O1	0	0	-	-	-
CSCCC(NC(=O)c1ccccc1)C(=O)Nc1ccc(NC(C)=O)cc1 (stereo unspecified)	0	0	-	-	-
CC(C)Oc1cccc(C(=O)NC(=S)NCc2cccnc2)c1	0	0	-	-	-
Cc1ccc(-c2nnc3c(C(F)(F)F)nc4ccccc4n23)cc1	4.7	0	-	-	-
O=C1c2sc3nc4ccccc4n3c2C(=O)N1c1ccccc1Cl	0	0	0	2.9	0
COc1ccc(Cl)cc1N1CCN(CCNC(=O)Nc2ccccc2C)CC1	0	0	0	19	5.3
CSc1cccc(NC(=O)C2CCCN(S(=O)(=O)c3ccc(F)cc3)C2)c1 (stereo unspecified)	0	0	0	21	0
Cc1cc(C)c(S(=O)(=O)/N=C2/C=C(Sc3ncn[nH]3)C(=O)c3ccccc32)cc1C	3.1	0	-	-	-
O=C(N/N=C/c1cccc([N+](=O)[O-])c1)c1cc2ccccc2o1	3.8	2.2	-	-	-
CCOc1ccc(-n2ccnc2SCC(=O)Nc2nnc(C)s2)cc1	0	0	0	0	0
O=[N+]([O-])c1ccc(Oc2ccc(F)cc2)c2ccncc12	0	0	0	24	0
COc1ccc(C2NC(=O)NC3=C2CCc2ccccc23)cc1 (stereo unspecified)	0	0	0	24.1	0
CCOc1cc(C(=O)OCC(=O)Nc2cc(C)on2)cc(OCC)c1OCC	0	0	0	0	0
O=C(Nc1nc(-c2ccccn2)cs1)C1COc2ccccc2O1 (stereo unspecified)	0	0	43.7	0	0
Cc1cc(C)n(-c2nc3c(c(=O)[nH]c(=O)n3C)n2CCc2ccccc2)n1	0	0	0	24	0
CC(C)Oc1ccc(/C=N/NC(=O)C(CSCc2ccccc2)NC(=O)c2ccc([N+](=O)[O-])cc2)cc1 (stereo unspecified)	0	0	0	28	0
O=C(Nc1ccc(CN2CCOCC2)cc1)c1ccc(-c2cccc(Cl)c2)o1	1.9	0	0	31	0
CC1CCCN(S(=O)(=O)c2ccc(C(=O)Nc3nnc(-c4ccccc4Cl)o3)cc2)C1 (stereo unspecified)	0	0	47	31	3.9
COc1ccc(Cl)c(N2CCN(CCCNC(=O)Nc3ccc(C)cc3)CC2)c1	0	0	0	0	10
CCN(C(=O)COC(=O)c1cccnc1Nc1ccccc1F)C1CCS(=O)(=O)C1 (stereo unspecified)	0	0	-	-	-
C#C[C@]1(O)CC[C@H]2[C@@H]3CCC4=C(CCC(=O)C4)[C@H]3CC[C@@]21C	0	0	-	-	-
COc1ccc(C(=O)C(CCC(CNC(C)(C)C)C(=O)c2ccc(OC)cc2)CNC(C)(C)C)cc1 (stereo unspecified)	1.0	1.2	-	-	-
CCn1c(SCC(=O)Nc2nc(C)cs2)nnc1C(NC(=O)c1ccccc1Cl)C(C)C (stereo unspecified)	0	0	0	38	0
SMILES	HCT116 bCat-KO	PTEN del growth	Lung fibro prol	H69AR growth 86K	HUVEC inhibit
CC1=Nc2ccccc2/C1=C/c1sc(=N)n(-c2nccs2)c1O	3.9	2.3	0	2.9	0
CCN(CC)C(=O)C(Sc1ccccc1)c1ccccc1 (stereo unspecified)	0	0	0	0	0
COc1cc2c(cc1OC)C(SC)=NC(C)(C)C2	2.2	0	0	0	0
CCN(c1cccc(C(F)(F)F)c1)S(=O)(=O)c1ccc2c(c1)CCN2C(C)=O	0	0	0	18	0
CCn1c(SCC(=O)N2CCc3ccccc3C2)nc2sc(C)c(C)c2c1=O	0	0	-	-	-
Cc1ccc(NC(=O)CSc2nc3ccccc3c(=O)n2CCCC(=O)N2CCCC2)cc1	0	0	0	15	0
COc1cc([N+](=O)[O-])ccc1NC(=O)CC(C)C	0	0	-	-	-
COc1ccc(S(=O)(=O)Nc2ccccc2C)cc1	0	0	0	13	0
Nc1c(-c2ccccc2)cnn1-c1cccc([N+](=O)[O-])c1	0	0	-	-	-
C[C@H](Nc1ncnc2sc3c(c12)CCC3)C(=O)O	0	0	0	0	0
O=C(CSCc1ccc(Cl)cc1)Nc1ccc(S(=O)(=O)N2CCOCC2)cc1	0	0	-	-	-
CN(C)c1ccc(-c2nn3c(-c4ccncc4)nnc3s2)cc1	-	-	0	32	0
Cc1cc(NC(=O)CSc2nc3c(sc4ccccc43)c(=O)n2CCCN2CCOCC2)n[nH]1	0	0	39	33	0

High-throughput results: PubChem, SRMLSC
